Laboratory results from ChEMBL document CHEMBL1122153, “Novel dimeric derivatives of leucomycins and tylosin, sixteen-membered macrolides” (1982).
≈ marks a conversion by molar mass, not a printed value.

Key:
Type in all cases: functional
[1] = test system: Bacillus subtilis; experiment: Minimum inhibitory concentration (MIC) required to inhibit the growth of Bacillus subtilis PCI 219 by using nutrient agar as growth medium
[2] = test system: Escherichia coli; experiment: Minimum inhibitory concentration (MIC) required to inhibit the growth of Escherichia coli NIHJ using nutrient agar as growth medium
[3] = test system: Escherichia coli; experiment: Inhibition of 10,11,12,13-[3H]tetrahydroleucomycin A3 binding to Escherichia coli Ribosome; conditions: read-out: ID50
Summary of the method: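 Competition binding of [3H]tetrahydroleucomycin A3 to E. coli ribosomes. ID50 is the concentration of test agent giving 50% inhibition of radioligand binding.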

[4] = test system: Klebsiella pneumoniae; experiment: Minimum inhibitory concentration (MIC) required to inhibit the growth of Klebsiella pneumoniae PCI 602 using nutrient agar as growth medium
[5] = test system: Micrococcus luteus; experiment: Minimum inhibitory concentration (MIC) required to inhibit the growth of Sarcina lutea PCI 1001 by using nutrient agar as growth medium
[6] = test system: Staphylococcus aureus; experiment: Minimum inhibitory concentration (MIC) required to inhibit the growth of Staphylococcus aureus FDA 209P by using nutrient agar as growth medium

## CCCC(=O)OC1C(C)OC(OC2C(C)OC(O[C@@H]3[C@H](CCNCC[C@H]4C[C@@H](C)[C@@H](O)/C=C/C=C/C[C@@H](C)OC(=O)C[C@@H](O)[C@H](OC)[C@H]4OC4OC(C)C(OC5CC(C)(O)C(OC(=O)CCC)C(C)O5)C(N(C)C)C4O)C[C@H](C)[C@H](O)/C=C/C=C/C[C@H](C)OC(=O)C[C@H](O)[C@H]3OC)C(O)C2N(C)C)CC1(C)O (some centres undefined)
[1]
  MIC: 12.5 µg/mL (≈ 8.18 µM)
[2]
  MIC: > 100 µg/mL
[3]
  IC50: 0.02 µg/mL (≈ 0.0131 µM)
[4]
  MIC: > 100 µg/mL
[5]
  MIC: 12.5 µg/mL (≈ 8.18 µM)
[6]
  MIC: 50 µg/mL (≈ 32.7 µM)

## CCCC(=O)OC1C(C)OC(OC2C(C)OC(O[C@H]3[C@@H](CC=O)C[C@@H](C)[C@@H](O)/C=C/C=C/C[C@@H](C)OC(=O)C[C@@H](O)[C@@H]3OC)C(O)C2N(C)C)CC1(C)O (some centres undefined)
[1]
  MIC: 0.2 µg/mL (≈ 0.259 µM)
[2]
  MIC: 25 µg/mL (≈ 32.4 µM)
[3]
  IC50: 0.0012 µg/mL (≈ 0.00155 µM)
[4]
  MIC: 25 µg/mL (≈ 32.4 µM)
[5]
  MIC: < 0.1 µg/mL
[6]
  MIC: < 0.1 µg/mL

## CC[C@H]1OC(=O)C[C@@H](O)[C@H](C)[C@@H](OC2OC(C)C(OC3CC(C)(O)C(O)C(C)O3)C(N(C)C)C2O)[C@@H](CCN)C[C@@H](C)C(=O)/C=C/C(C)=C/C1COC1OC(C)C(O)C(OC)C1OC (some centres undefined)
[1]
  MIC: 25 µg/mL (≈ 27.3 µM)
[2]
  MIC: > 100 µg/mL
[4]
  MIC: > 100 µg/mL
[5]
  MIC: 6.25 µg/mL (≈ 6.81 µM)
[6]
  MIC: 50 µg/mL (≈ 54.5 µM)

## CO[C@@H]1[C@@H](OC2OC(C)C(OC3CC(C)(O)C(OC(=O)CC(C)C)C(C)O3)C(N(C)C)C2O)[C@@H](CC=O)C[C@@H](C)[C@@H](O)/C=C/C=C/C[C@@H](C)OC(=O)C[C@H]1OC(C)=O (some centres undefined)
[1]
  MIC: 0.4 µg/mL (≈ 0.483 µM)
[2]
  MIC: 50 µg/mL (≈ 60.4 µM)
[4]
  MIC: 50 µg/mL (≈ 60.4 µM)
[5]
  MIC: < 0.1 µg/mL
[6]
  MIC: 0.4 µg/mL (≈ 0.483 µM)

## CC[C@@H]1OC(=O)C[C@H](O)[C@@H](C)[C@H](OC2OC(C)C(O)C(N(C)C)C2O)[C@H](CCNCC[C@H]2C[C@@H](C)C(=O)/C=C/C(C)=C/C(COC3OC(C)C(O)C(OC)C3OC)[C@@H](CC)OC(=O)C[C@@H](O)[C@H](C)[C@H]2OC2OC(C)C(O)C(N(C)C)C2O)C[C@H](C)C(=O)/C=C/C(C)=C/C1COC1OC(C)C(O)C(OC)C1OC (some centres undefined)
[1]
  MIC: 25 µg/mL (≈ 16.4 µM)
[2]
  MIC: 50 µg/mL (≈ 32.7 µM)
[4]
  MIC: 100 µg/mL (≈ 65.4 µM)
[5]
  MIC: 0.78 µg/mL (≈ 0.51 µM)
[6]
  MIC: 3.12 µg/mL (≈ 2.04 µM)

## CO[C@@H]1[C@@H](OC2OC(C)C(OC3CC(C)(O)C(OC(=O)CC(C)C)C(C)O3)C(N(C)C)C2O)[C@@H](CCNCC[C@@H]2C[C@H](C)[C@H](O)/C=C/C=C/C[C@H](C)OC(=O)C[C@H](OC(C)=O)[C@@H](OC)[C@@H]2OC2OC(C)C(OC3CC(C)(O)C(OC(=O)CC(C)C)C(C)O3)C(N(C)C)C2O)C[C@@H](C)[C@@H](O)/C=C/C=C/C[C@@H](C)OC(=O)C[C@H]1OC(C)=O (some centres undefined)
[1]
  MIC: 6.25 µg/mL (≈ 3.81 µM)
[2]
  MIC: > 100 µg/mL
[3]
  IC50: 0.1 µg/mL (≈ 0.0609 µM)
[4]
  MIC: > 100 µg/mL
[5]
  MIC: 25 µg/mL (≈ 15.2 µM)
[6]
  MIC: 100 µg/mL (≈ 60.9 µM)

## CO[C@@H]1[C@@H](OC2OC(C)C(OC3CC(C)(O)C(OC(=O)CC(C)C)C(C)O3)C(N(C)C)C2O)[C@@H](CCN)C[C@@H](C)[C@@H](O)/C=C/C=C/C[C@@H](C)OC(=O)C[C@H]1OC(C)=O (some centres undefined)
[1]
  MIC: 50 µg/mL (≈ 60.3 µM)
[2]
  MIC: > 100 µg/mL
[4]
  MIC: > 100 µg/mL
[5]
  MIC: > 100 µg/mL
[6]
  MIC: > 100 µg/mL

## CC[C@H]1C[C@@H](C)[C@@H](O)/C=C/C=C/C[C@@H](C)OC(=O)C[C@@H](OC(C)=O)[C@H](OC)[C@H]1OC1OC(C)C(OC2CC(C)(O)C(OC(=O)CC(C)C)C(C)O2)C(N(C)C)C1O (some centres undefined)
[1]
  MIC: 6.25 µg/mL (≈ 7.68 µM)
[2]
  MIC: > 100 µg/mL
[4]
  MIC: > 100 µg/mL
[5]
  MIC: 1.56 µg/mL (≈ 1.92 µM)
[6]
  MIC: 6.25 µg/mL (≈ 7.68 µM)

## CCCC(=O)OC1C(C)OC(OC2C(C)OC(O[C@H]3[C@@H](CCN)C[C@@H](C)[C@@H](O)/C=C/C=C/C[C@@H](C)OC(=O)C[C@@H](O)[C@@H]3OC)C(O)C2N(C)C)CC1(C)O (some centres undefined)
[1]
  MIC: > 100 µg/mL
[2]
  MIC: > 100 µg/mL
[4]
  MIC: > 100 µg/mL
[5]
  MIC: 25 µg/mL (≈ 32.3 µM)
[6]
  MIC: > 100 µg/mL

## CC[C@H]1OC(=O)C[C@@H](O)[C@H](C)[C@@H](O[C@@H]2O[C@H](C)[C@@H](O[C@H]3C[C@@](C)(O)[C@@H](O)[C@H](C)O3)[C@H](N(C)C)[C@H]2O)[C@@H](CC=O)C[C@@H](C)C(=O)/C=C/C(C)=C/[C@@H]1CO[C@@H]1O[C@H](C)[C@@H](O)[C@@H](OC)[C@H]1OC [TYLOSIN]
[1]
  MIC: 0.78 µg/mL (≈ 0.851 µM)
[2]
  MIC: 50 µg/mL (≈ 54.6 µM)
[3]
  IC50: 0.0004 µg/mL (≈ 0.000437 µM)
[4]
  MIC: 100 µg/mL (≈ 109 µM)
[5]
  MIC: < 0.1 µg/mL
[6]
  MIC: 0.78 µg/mL (≈ 0.851 µM)
